The values that follow come from ChEMBL document CHEMBL1122552, “Synthesis and biological evaluation of 6-amino-1H-pyrrolo[3,2-c]pyridin-4(5H)-one (3,7-dideazaguanine)” (1984).

Test [1] can be described thus: Ability to inhibit growth of TG-1 cells (a mutant cell line resistant to 6-thioguanine and lacks hypoxanthine-guanine phosphoribosyltransferase) was determined.
For test [2], the system named is Mus musculus. The test is described as follows: Effect on mice inoculated with P388 Lymphocytic leukemia, was studied. Compound dose is 400 mg/kg (Exp-1)Average animal body weight change of test group minus that of control animals. The test is classed as functional.
The test system of test [3] is Mus musculus. Nature of the test: Compound was evaluated for median life span after tumor implantation at a dose of 200 mg/kg. Format: functional. In a few lines: (§1)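 P388 leukemia cells (10^6) implanted ip in groups of 6 CDF1 mice, with 30 untreated controls. Therapy began 24 h later: compound in saline given ip on days 1-5. Recorded median life span in days after implant, T/C %, and body-weight change of treated minus control animals.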

In test [4] the test system is Mus musculus. The test is described as follows: Compound was evaluated for median life span after tumor implantation at a dose of 50 mg/kg. The test is classed as functional. The essentials: as §1
In another test the test system is AA6. Nature of the test: Ability to inhibit growth of AA-6 cells (a mutant cell line resistant to 8-azaadenine and lacks […]) was determined. The test is classed as functional. As to conditions: Cricetulus griseus. In a few lines: (§2)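 Clonogenic growth assay: log-phase cells trypsinized, diluted in McCoy's 5A with dialyzed fetal calf serum, about 200 cells per dish. Cells were grown at 0.5–3000 μM for 7 days at 37.5 °C in humidified CO2, then fixed in 10% formaldehyde and stained with 0.1% crystal violet. The minimum inhibitory concentration is the lowest tested concentration giving clones of fewer than 50 cells.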

Test [5] concerns Mus musculus. Nature of the test: Effect on mice inoculated with P388 Lymphocytic leukemia, was studied. Compound dose is 200 mg/kg (Exp-1)Average animal body weight change of test group minus that of control animals. Format: functional. In a few lines: (§3)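 Experiment 1: P388 cells (10^6) implanted ip in CDF1 mice, 6 per group, 30 untreated controls. Dosing in saline, ip, on days 1-5, starting 24 h after implant. Reported value is the mean body weight change of the treated group minus that of the controls, in g.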

In test [6] the test system is Mus musculus. Nature of the test: Compound was evaluated for value at a dose of 100 mg/kg. Format: functional. The essentials: (§4)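 Experiment 1: 10^6 P388 cells implanted ip in groups of 6 CDF1 mice, with 30 untreated controls. Therapy began 24 h later: saline solution given ip on days 1-5. Value is T/C, %, of median life span (days postimplant) against untreated controls.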

The test system of the next test is Human alphaherpesvirus 1. The test is described as follows: The minimum inhibitory concentration required to reduce HSV-1(KOS) induced cytopathogenicity in primary rabbit kidney cells by 50%. The test is classed as functional. The essentials:
(§5)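 Inhibition of virus-induced cytopathogenicity in primary rabbit kidney cells. The minimal inhibitory concentration (μg/mL) is the one reducing cytopathogenicity by 50%, scored when cytopathogenicity was complete in virus-infected untreated controls. Minimal cytotoxic concentration was taken as the one causing microscopically detectable change in cell morphology; 400 μg/mL was the highest concentration tested.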
(In general: Protection from cytopathic effect is a common read-out in antiviral testing.)

The test system of test [7] is Mus musculus. The test is described as follows: Effect on mice inoculated with P388 Lymphocytic leukemia, was studied. Compound dose is 50 mg/kg (Exp-1)Average animal body weight change of test group minus that of control animals. Format: functional. In a few lines: as §3
Test [8] concerns Mus musculus. The test is described as follows: Compound was evaluated for value at a dose of 50 mg/kg. The test is classed as functional. The essentials:
as §4

Test [9] deals with Vesicular stomatitis virus. The test is described as follows: The minimum inhibitory concentration required to reduce VSV induced cytopathogenicity in primary rabbit kidney cells by 50%. Format: functional.
Another test has as its system Coxsackievirus. The test is described as follows: The minimum inhibitory concentration required to reduce Coxsackie virus type B4 induced cytopathogenicity in primary rabbit kidney cells by 50%. The test is classed as functional.
The subject of test [10] is Mus musculus. Nature of the test: Compound was evaluated for median life span after tumor implantation at a dose of 100 mg/kg. Format: functional. In a few lines: as §1
In test [11] the test system is Mus musculus. Nature of the test: Compound was evaluated for median life span after tumor implantation at a dose of 400 mg/kg. Format: functional. The essentials:
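P388 leukemia cells (10^6) implanted ip in groups of 6 BDF1 mice, with 30 untreated controls. Therapy began 24 h later: compound in saline given ip on days 1-5. Recorded median life span in days after implant, T/C %, and body-weight change of treated minus control animals.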

For a further test, the system named is Human alphaherpesvirus 2. Nature of the test: The minimum inhibitory concentration required to reduce HSV-2 (G) induced cytopathogenicity in primary rabbit kidney cells by 50%. The test is classed as functional. The essentials:
as §5

In test [12] the test system is Mus musculus. Nature of the test: Compound was evaluated for value at a dose of 400 mg/kg. Format: functional. The essentials: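 Experiment 2: 10^6 P388 cells implanted ip in groups of 6 BDF1 mice, with 30 untreated controls. Therapy began 24 h later: saline solution given ip on days 1-5. Value is T/C, %, of median life span (days postimplant) against untreated controls.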

The test system of another test is CHO. The test is described as follows: Ability to inhibit growth of CHO cells was determined. Format: functional. The settings on record: Cricetulus griseus. The essentials:
as §2

The subject of test [13] is Mus musculus. Nature of the test: Compound was evaluated for value at a dose of 200 mg/kg. Format: functional. In a few lines: as §4
Test [14] has as its system Mus musculus. The test is described as follows: Effect on mice inoculated with P388 Lymphocytic leukemia, was studied. Compound dose is 100 mg/kg (Exp-1)Average animal body weight change of test group minus that of control animals. Format: functional. The essentials: as §3

As usually defined, the T/C is the result in the treated group divided by that in the control group, in per cent.

Values after ≈ are worked out from the molar mass of the structure shown.

As for `Nc1cc2[nH]ccc2c(O)n1`, the MIC was 1000 µM (≈ 149 µg/mL) in [1]; 1000 µM (≈ 149 µg/mL) in the test on AA6; above 400 µg/mL against Human alphaherpesvirus 1; above 400 µg/mL in test [9]; above 400 µg/mL against Coxsackievirus; above 400 µg/mL in the test on Human alphaherpesvirus 2. Besides, the MIC with CHO worked out at 1000 µM (≈ 149 µg/mL). The Activity in the test with Mus musculus [2] is listed as -0.7 g; in the test with Mus musculus [5], -1.6 g; in the test with Mus musculus [7] it was -0.2 g; in the test with Mus musculus [14], -0.6 g. Moreover, the Median life span in the test with Mus musculus [3] came to 12.4 days; in the test on Mus musculus [4], 11.7 days; in the test on Mus musculus [10], 12.3 days; in the test with Mus musculus [11] it was 16.3 days. Moreover, the T/C worked out at 113% with Mus musculus [6], 108% with Mus musculus [8], 126% with Mus musculus [12] and 114% in the test on Mus musculus [13].
With `Nc1ncnc2c1ncn2C[C@H](O)CO` [(S)-DHPA], the MIC against Human alphaherpesvirus 1 and with Human alphaherpesvirus 2 was above 400 µg/mL each time.
In the case of `Nc1cc2[nH]cnc2c(=O)[nH]1` [DEZAGUANINE], the MIC in test [1] came out at 1500 µM (≈ 225 µg/mL); in the test with AA6 it was 500 µM (≈ 75.1 µg/mL); against Human alphaherpesvirus 1 it was 4 µg/mL (≈ 26.6 µM); against Human alphaherpesvirus 2, 150 µg/mL (≈ 999 µM); in the test with CHO, 10 µM (≈ 1.5 µg/mL).
As for `NC(=O)c1ncn([C@@H]2O[C@H](CO)[C@@H](O)[C@H]2O)n1` [RIBAVIRIN], the MIC with Human alphaherpesvirus 1 and against Human alphaherpesvirus 2 was above 400 µg/mL in each case.
